Results reported in ChEMBL document CHEMBL1144560, “Synthesis of benzofuran scaffold-based potential PTP-1B inhibitors” (Bioorg Med Chem, 2007).
pIC50, pKi: −log10 of the molar value. The source made the active and inactive calls. The calls are words filed in the database; no cut-off is given here.

Assays:
[1] = target: T1, Tyrosine-protein phosphatase non-receptor type 1 (Homo sapiens) (UniProt P18031); assay: (§1) Inhibition of PTP1B at 100 uM
T1 sequence (whole entry): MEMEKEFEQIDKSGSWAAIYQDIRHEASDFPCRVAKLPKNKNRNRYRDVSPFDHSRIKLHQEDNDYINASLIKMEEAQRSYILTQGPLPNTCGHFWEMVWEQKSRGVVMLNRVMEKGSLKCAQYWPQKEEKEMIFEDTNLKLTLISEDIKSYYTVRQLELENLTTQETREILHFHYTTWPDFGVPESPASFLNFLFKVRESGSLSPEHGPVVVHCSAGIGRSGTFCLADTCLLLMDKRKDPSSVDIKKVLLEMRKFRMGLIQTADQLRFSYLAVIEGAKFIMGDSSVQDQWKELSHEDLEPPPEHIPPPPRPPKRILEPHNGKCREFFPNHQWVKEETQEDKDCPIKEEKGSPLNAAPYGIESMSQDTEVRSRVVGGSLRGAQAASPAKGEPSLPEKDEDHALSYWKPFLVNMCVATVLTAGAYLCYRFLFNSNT
How it was run: (§2)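 Compound at 100 µM preincubated 10 min with PTP-1B, then 10 mM pNPP in 50 mM HEPES pH 7.0 with 1 mM DTT and 2 mM EDTA for 30 min at 37 °C. Stopped with 0.1 N NaOH. p-Nitrophenolate read at 410 nm (ε 1.78×10^4 M⁻¹cm⁻¹) to give residual activity. Mean of three independent experiments.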

[2] = target: T2, Tyrosine-protein phosphatase non-receptor type 1 (Homo sapiens, UniProt P18031); assay: Inhibition of PTP1B
T2 sequence (P18031 whole entry): T1 sequence (whole entry)
How it was run: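 No detergent present. Compounds at 10, 25, 50, 75 and 100 µM preincubated 10 min with PTP-1B, then 10 mM pNPP in 50 mM HEPES pH 7.0, 1 mM DTT, 2 mM EDTA, 30 min at 37 °C. NaOH stop. A410 converted to p-nitrophenolate (ε 1.78×10^4 M⁻¹cm⁻¹). IC50 and Ki derived.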

[3] = target: T2, Tyrosine-protein phosphatase non-receptor type 1; assay: Inhibition of PTP1B in presence of 0.01% Triton X-100
How it was run: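 0.01% Triton X-100 included during the 10-min preincubation of compound (10–100 µM) with PTP-1B. Then 10 mM pNPP in 50 mM HEPES pH 7.0, 1 mM DTT, 2 mM EDTA, 30 min at 37 °C, NaOH stop. Read at 410 nm (ε 1.78×10^4 M⁻¹cm⁻¹). IC50 and Ki derived.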

[4] = target: Tyrosine-protein phosphatase non-receptor type 1 (Homo sapiens) (UniProt P18031); assay: as §1; how it was run: as §2; remark: listed apart in the source

Which Activity [1] does the source give for `COc1cccc(/C(O)=C/C(=O)c2cc3ccoc3cc2O)c1` here?
The Activity was “inactive”.

How did the pIC50 [2] turn out when `CC(=O)c1cc2cc(-c3coc4cc(O)c(C(C)=O)cc34)oc2cc1O` was run?
The pIC50 was 4.10.

What about the pKi [2] of the same compound?
The pKi was 4.43.

What about the pIC50 [3] of the same compound?
Its pIC50 is 4.04.

And the pKi [3]?
The pKi was 4.21.

What about the inhibition [1] of the same compound?
Its inhibition is 74.9%.

Which inhibition [1] does the source give for `O=c1cc(-c2ccccc2)oc2c1ccc1occc12` here?
The inhibition was 21%.

How did the inhibition [1] turn out when `O=C(/C=C(\O)c1ccccc1)c1ccc2occc2c1O` was run?
The inhibition was 40.5%.

Which inhibition [1] does the source give for `CC(=O)c1ccc2occc2c1O` here?
The inhibition was 21.6%.

With `COc1ccc(/C(O)=C/C(=O)c2cc3ccoc3cc2O)cc1OC` as the compound, how does the inhibition [1] read?
The inhibition was 32.4%.

`CC(=O)c1ccc2oc(-c3coc4ccc(C(C)=O)c(O)c34)cc2c1O` was tested. Which pIC50 [2] did it give?
The pIC50 was 4.06.

What about the pKi [2] of the same compound?
The pKi was 4.46.

What about the pIC50 [3] of the same compound?
The pIC50 was 4.23.

And the pKi [3]?
The pKi was 4.56.

What about the inhibition [1] of the same compound?
The inhibition was 67.4%.

For `O=C(/C=C(\O)c1ccccc1)c1cc2ccoc2cc1O`, which inhibition [1] is on record?
The inhibition was 24.3%.

Which inhibition [1] does the source give for `CC(=O)c1cc2oc(-c3coc4cc(C(C)=O)c(O)cc34)cc2cc1O` here?
The inhibition was 36.2%.

Which inhibition [1] does the source give for `CC(=O)c1cc2ccoc2cc1O` here?
Its inhibition is 19%.

`COc1c(C(=O)/C=C(\O)c2ccc(CO)c(CO)c2)ccc2occc12` was tested. Which inhibition [1] did it give?
Its inhibition is 42.8%.

For `COc1ccc(/C(O)=C/C(=O)c2ccc3occc3c2OC)cc1`, which Activity [1] is on record?
Its Activity is “inactive”.

For `COC(=O)c1ccc2oc(-c3coc4ccc(C(=O)OC)c(O)c34)cc2c1O`, which inhibition [1] is on record?
The inhibition was 55.5%.

With `COc1ccc2cc(-c3coc4c(C(C)=O)c(OC)ccc34)oc2c1C(C)=O` as the compound, how does the inhibition [1] read?
The inhibition was 54.6%.

`COc1ccc(/C(O)=C/C(=O)c2ccc3occc3c2O)cc1` was tested. Which inhibition [1] did it give?
The inhibition was 24.3%.

For `COc1ccc(/C(O)=C/C(=O)c2cc3ccoc3cc2O)cc1`, which inhibition [1] is on record?
Its inhibition is 40.5%.

How did the pIC50 [2] turn out when `O=c1cc(-c2ccccc2)oc2cc3occc3cc12` was run?
Its pIC50 is 4.03.

What about the pKi [2] of the same compound?
The pKi was 4.24.

What about the pIC50 [3] of the same compound?
Its pIC50 is 4.21.

And the pKi [3]?
Its pKi is 4.35.

What about the inhibition [1] of the same compound?
Its inhibition is 67.5%.

`COc1cccc(-c2cc(=O)c3cc4ccoc4cc3o2)c1` was tested. Which Activity [1] did it give?
The Activity was “inactive”.

`COc1cc2occc2cc1C(=O)/C=C(\O)c1ccccc1` was tested. Which inhibition [1] did it give?
The inhibition was 41.5%.

For `O=c1cc(-c2ccc(CO)c(CO)c2)oc2cc3occc3cc12`, which inhibition [1] is on record?
The inhibition was 8.1%.

With `COc1c(C(=O)/C=C(\O)c2ccccc2Cl)ccc2occc12` as the compound, how does the inhibition [1] read?
The inhibition was 27%.

How did the inhibition [1] turn out when `O=C(/C=C(\O)c1ccc(CO)c(CO)c1)c1cc2ccoc2cc1O` was run?
The inhibition was 56.7%.

For `COc1ccc(-c2cc(=O)c3cc4ccoc4cc3o2)cc1OC`, which inhibition [1] is on record?
Its inhibition is 24.3%.

How did the inhibition [1] turn out when `COc1ccc(-c2cc(=O)c3ccc4occc4c3o2)cc1` was run?
Its inhibition is 22%.

With `CC(=O)c1c(O)ccc2cc(-c3coc4c(C(C)=O)c(O)ccc34)oc12` as the compound, how does the pIC50 [2] read?
Its pIC50 is 4.12.

And the pKi [2]?
Its pKi is 4.19.

What about the pIC50 [3] of the same compound?
Its pIC50 is 4.25.

And the pKi [3]?
Its pKi is 4.27.

And the inhibition [1]?
The inhibition was 72%.

`COc1ccc(-c2cc(=O)c3cc4ccoc4cc3o2)cc1` was tested. Which pIC50 [2] did it give?
The pIC50 was 4.14.

And the pKi [2]?
The pKi was 4.52.

What about the pIC50 [3] of the same compound?
The pIC50 was 4.16.

What about the pKi [3] of the same compound?
The pKi was 4.44.

And the inhibition [1]?
Its inhibition is 75.6%.

For SODIUM ORTHOVANAD, which inhibition [4] is on record?
Its inhibition is 56%.
